The nature of test [1]: Her2 expression decrease, cell viability multiplex – SKBR3 breast tumor cells, AlphaScreen, ATP viability, primary screen (AID 461).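 For Her2 level: lower value means less Her2 protein in the cells.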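 For viability: percent of carrier control wells set as 100% viability.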 Particulars: SKBR3 Her2 protein level, 18-24 h, measured here: SKBR3 viability, ATP luminescence, at 10 µM. Background: In Alpha technology, singlet oxygen from a donor bead excites a nearby acceptor bead.
Test [2] deals with Receptor tyrosine-protein kinase erbB-2 (Homo sapiens) (UniProt P04626). Described as above. As to conditions: 18-24 h, at 10 µM, stronger effect = lower value.
Test [3] can be described thus: reduced viability of SK-BR-3 breast cancer cells – cell-based, 24 h, human, pilot screen (AID 572;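 active = viability at or below 10% of carrier control in both of two separate runs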;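 note: compound exposure lasted between 18 and 24 h rather than exactly 24 h; 100% = carrier-treated control wells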). As to conditions: SK-BR-3 viability, CellTiter-Glo luminescence, at 10 µM, stronger effect = lower value. Background: In ATP-based viability assays light output follows the ATP content of the culture.
Test [4] is described as follows: HUVEC growth inhibition – cell-based, human, primary screen (AID 575;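 active = viability at or below 30% in both replicate assays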;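 note: 100% = median of untreated cell wells with 0.1% DMSO on each plate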). Particulars: HUVEC proliferation, CellTiter-Glo luminescence, 72 h; at 10 µM; stronger effect = lower value. The procedure, abridged:
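Test system: primary human umbilical vein endothelial cells. Quantity: 1250 cells/well. Compound: single 10 µM dose, 0.1% DMSO, from 5x medium stock. Timing: 72 h treatment at 37 °C. Detection: ATP-based CellTiter-Glo luminescent read. Benchmarks: vehicle and MePR control wells. Format: 384-well plates coated with collagen.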

The nature of test [5]: H69AR cell proliferation blockers – human, duplicate replicates, primary screen (AID 580;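 active = viability at or under a set limit in both replicates, limit being median viability minus 3 SD, cut at about 48% in these data, passing the limit was not always enough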;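 note: 100% = mean luminescence of untreated wells and 0% = no signal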). As to conditions: H69AR lung tumor cells viability, ATP luminescence, 72 h; at 10 µM; stronger effect = lower value.
Test [6] in a line: MRP1 drug-resistance reversers in H69AR cells – cell-based, doxorubicin co-treatment, pilot screen (AID 601;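 active = viability loss from added drug above about 55%, and viability with drug at most 40%, in both replicates, limit read from the data, passing the limit was not always enough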). As to conditions: CellTiter-Glo, 72 h, at 10 µM; for differential viability (reversal): stronger effect = higher value.
Test [7] is described as follows: yeast transport mutant growth inhibition pilot in 384-well plates, post-Golgi transport modulator project (AID 636; in the data active = inhibition above about 31%). Particulars: absorbance 615 nm, about 18 h, stronger effect = higher value.
A short description of test [8]: growth suppression of yeast trafficking mutant, preliminary HTS, modulators of trafficking downstream of Golgi apparatus project, 1536-format plate, OD 615 nm (AID 637; in the data active = inhibition above about 30%). Particulars: yeast transport mutant growth, absorbance 615 nm, 18 h; stronger effect = higher value.
Where [9] appears, read: H69AR cells + 2 uM doxorubicin, measured here: viability with 2 uM doxorubicin, stronger effect = lower value.
Setting [10] is: H69AR cells, compound alone cytotoxicity.

Usually viability stands for a read-out of living cells in per cent, often relative to untreated cells. As usually defined, the inhibition is the change of the read-out against control, counted positive when it falls.

Active and inactive are the calls of the source.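 Rule for the calls, unless noted: active = Her2 level under about 52% in both replicate screens, with viability over 70% of control (limit read from the data); inconclusive = Her2 under the limit in one screen only, or viability under 70%; inactive = Her2 level above the set limit.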

Chain of Receptor tyrosine-protein kinase erbB-2 (Homo sapiens) (P04626 whole entry, looked up): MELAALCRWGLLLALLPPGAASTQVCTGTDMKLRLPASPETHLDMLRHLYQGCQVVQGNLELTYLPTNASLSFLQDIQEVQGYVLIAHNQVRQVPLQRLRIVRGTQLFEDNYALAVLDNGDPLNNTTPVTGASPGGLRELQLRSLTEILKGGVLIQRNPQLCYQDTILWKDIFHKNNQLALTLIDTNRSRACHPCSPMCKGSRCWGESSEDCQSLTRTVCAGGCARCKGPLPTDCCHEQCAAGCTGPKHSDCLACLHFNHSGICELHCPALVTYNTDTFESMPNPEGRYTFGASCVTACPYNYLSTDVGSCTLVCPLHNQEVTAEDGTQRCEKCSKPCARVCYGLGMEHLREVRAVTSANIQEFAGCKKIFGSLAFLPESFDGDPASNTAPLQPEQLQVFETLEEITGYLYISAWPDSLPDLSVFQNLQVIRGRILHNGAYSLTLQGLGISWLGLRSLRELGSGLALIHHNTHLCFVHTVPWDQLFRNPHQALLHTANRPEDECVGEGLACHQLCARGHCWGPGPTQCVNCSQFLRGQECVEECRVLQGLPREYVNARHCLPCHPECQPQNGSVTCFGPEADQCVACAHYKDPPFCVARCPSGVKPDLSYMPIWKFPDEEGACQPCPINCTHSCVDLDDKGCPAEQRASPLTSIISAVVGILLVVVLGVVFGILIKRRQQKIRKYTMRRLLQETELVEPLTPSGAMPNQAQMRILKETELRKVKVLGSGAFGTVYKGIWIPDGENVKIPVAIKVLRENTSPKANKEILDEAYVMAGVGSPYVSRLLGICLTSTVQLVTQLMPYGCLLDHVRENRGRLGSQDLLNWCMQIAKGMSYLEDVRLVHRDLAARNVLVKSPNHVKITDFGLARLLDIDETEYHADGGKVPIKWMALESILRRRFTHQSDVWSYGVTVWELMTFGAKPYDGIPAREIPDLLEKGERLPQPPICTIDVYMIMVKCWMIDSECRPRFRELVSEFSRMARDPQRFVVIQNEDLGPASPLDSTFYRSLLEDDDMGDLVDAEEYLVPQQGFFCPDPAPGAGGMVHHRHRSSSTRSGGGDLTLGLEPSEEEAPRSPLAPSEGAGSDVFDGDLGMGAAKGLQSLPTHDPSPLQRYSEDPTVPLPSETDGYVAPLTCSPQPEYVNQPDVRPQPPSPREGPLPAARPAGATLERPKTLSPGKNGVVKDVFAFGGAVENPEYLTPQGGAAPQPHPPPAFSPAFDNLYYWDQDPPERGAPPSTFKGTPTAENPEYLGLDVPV

`COc1ccc(CNc2nc(SCC(=O)NCc3ccco3)nc3ccccc23)cc1`: the viability in test [1] is 80%; in test [3], 80% (inactive); in test [4] it was 84.6% (inactive); in test [5], 94.4% (inactive); in test [6] (setting [9]), 76.7%; in test [6] (setting [10]) it was 94.4%. In addition, in test [2], the Her2 level is 90.5% (inactive). The differential viability (reversal) in test [6] (H69AR cells + 2 uM doxorubicin) was 17.6% (inactive). Also, the inhibition in test [7] was -3.6% (inactive); in test [8], -4.26% (inactive).

With `Cc1nn(C)cc1NC(=O)CCSc1nc(-c2ccco2)cc(C(F)(F)F)n1`, the viability in test [1] was 90.5%; in test [3] it was 90.5% (inactive); in test [4], 102% (inactive); in test [5], 87.3% (inactive); in test [6] (setting [9]), 81.9%; in test [6] (setting [10]) it was 87.3%. In test [2], the Her2 level was 104% (inactive). Further, the differential viability (reversal) in test [6] (H69AR cells + 2 uM doxorubicin) is 5.31% (inactive). Moreover, the inhibition in test [7] was -4.4% (inactive); in test [8] it was 23.9% (inactive).

For `COc1ccc(-c2noc(CCCC(=O)O)n2)cc1`, the viability in test [1] is 130%; in test [3], 130% (inactive); in test [4], 97.1% (inactive); in test [5], 95% (inactive); in test [6] (setting [9]) it was 89.9%; in test [6] (setting [10]), 95%. Also, the Her2 level in test [2] is 91.5% (inactive). In addition, the differential viability (reversal) in test [6] (H69AR cells + 2 uM doxorubicin) is 5.04% (inactive). Moreover, the inhibition in test [7] is -6.4% (inactive); in test [8] it was 5.08% (inactive).

On to `COCCn1c(SCC(=O)Nc2nnc(C)s2)nnc1-c1ccncc1`, for which the viability in test [1] was 110%; in test [3], 110% (inactive); in test [4], 101% (inactive); in test [5], 97.9% (inactive); in test [6] (setting [9]), 86.1%; in test [6] (setting [10]), 97.9%. For the same compound, in test [2], the Her2 level was 94% (inactive). Also, in test [6] (H69AR cells + 2 uM doxorubicin), the differential viability (reversal) was 11.8% (inactive). In addition, the inhibition in test [7] is -5.95% (inactive); in test [8], 7.83% (inactive).

On to `COc1ccc(CNc2ccc(C(=O)O)cc2)cc1`, for which the viability in test [1] is 102%; in test [3], 102% (inactive); in test [4], 93% (inactive); in test [5] it was 91.7% (inactive); in test [6] (setting [9]), 86.8%; in test [6] (setting [10]), 91.7%. Further, in test [2], the Her2 level is 87% (inactive). The differential viability (reversal) in test [6] (H69AR cells + 2 uM doxorubicin) was 4.9% (inactive). Moreover, the inhibition is -3.87% (inactive) in test [7] and 8.55% (inactive) in test [8].

For the compound `COc1ccc(-c2nc(C#N)c(NCCCN(C)C)o2)cc1OC`, the viability was 95% in test [1]; 95% (inactive) in test [3]; 102% (inactive) in test [4]; 96.2% (inactive) in test [5]; 93.1% in test [6] (setting [9]); 96.2% in test [6] (setting [10]). In addition, in test [2], the Her2 level is 111% (inactive). Further, the differential viability (reversal) in test [6] (H69AR cells + 2 uM doxorubicin) is 3.08% (inactive). Moreover, the inhibition in test [7] is -0.26% (inactive); in test [8], -5% (inactive).

With `CC(=Nc1ccc(C)c(C)c1)C1=C(O)CCC1=O`, the viability in test [1] is 102%; in test [3], 102% (inactive); in test [4], 95.1% (inactive); in test [5], 94.7% (inactive); in test [6] (setting [9]), 82.8%; in test [6] (setting [10]), 94.7%. Besides, the Her2 level in test [2] was 88.5% (inactive). Moreover, the differential viability (reversal) in test [6] (H69AR cells + 2 uM doxorubicin) is 12% (inactive). Moreover, the inhibition is -3.73% (inactive) in test [7] and -2.46% (inactive) in test [8].

Turning to `CC(C)CCNC(=O)C(c1cccs1)N(CC1CCCO1)C(=O)Cn1nnc2ccccc21` (stereo not given), the viability was 116% in test [1]; 116% (inactive) in test [3]; 96.2% (inactive) in test [4]; 89.8% (inactive) in test [5]; 85.5% in test [6] (setting [9]); 89.8% in test [6] (setting [10]). Further, the Her2 level in test [2] is 112% (inactive). Also, the differential viability (reversal) in test [6] (H69AR cells + 2 uM doxorubicin) was 4.32% (inactive). Besides, the inhibition in test [7] was -5.71% (inactive); in test [8], -6.33% (inactive).

Take `CCN(CCNC(=O)C1CCN(S(C)(=O)=O)CC1)c1ccccc1`: the viability in test [1] is 91%; in test [3], 91% (inactive); in test [4], 93.3% (inactive); in test [5], 88.2% (inactive); in test [6] (setting [9]), 82.8%; in test [6] (setting [10]), 88.2%. Moreover, the Her2 level in test [2] is 104% (inactive). The differential viability (reversal) in test [6] (H69AR cells + 2 uM doxorubicin) is 5.42% (inactive). Moreover, the inhibition in test [7] was -1.67% (inactive); in test [8], -1% (inactive).

Turning to `O=C(NCc1ccco1)c1cnn2c(C(F)(F)F)cc(-c3ccco3)nc12`, the viability in test [1] was 86.5%; in test [3] it was 86.5% (inactive); in test [4], 92.9% (inactive); in test [5] it was 71.8% (inactive); in test [6] (setting [9]) it was 71.7%; in test [6] (setting [10]) it was 71.8%. Moreover, the Her2 level in test [2] is 74.5% (inactive). Moreover, in test [6] (H69AR cells + 2 uM doxorubicin), the differential viability (reversal) is 0.17% (inactive). For the same compound, the inhibition in test [7] is -7.26% (inactive); in test [8], 1.9% (inactive).

`CC12CCC(C(=O)N3CCCCC3)(CC1=O)C2(C)C` (stereo not given): the viability in test [1] is 97.5%; in test [3], 97.5% (inactive); in test [4], 96.3% (inactive); in test [5], 97.8% (inactive); in test [6] (setting [9]) it was 97.2%; in test [6] (setting [10]) it was 97.8%. The Her2 level in test [2] was 102% (inactive). Moreover, in test [6] (H69AR cells + 2 uM doxorubicin), the differential viability (reversal) is 0.59% (inactive). The inhibition in test [7] is -3.08% (inactive); in test [8], -0.83% (inactive).

Turning to `NCCN1CCN(CCN)CC1`, the viability in test [1] is 106%; in test [3] it was 106% (inactive); in test [4], 84.6% (inactive); in test [5] it was 93.7% (inactive); in test [6] (setting [9]), 81.4%; in test [6] (setting [10]), 93.7%. Besides, in test [2], the Her2 level is 77% (inactive). Besides, in test [6] (H69AR cells + 2 uM doxorubicin), the differential viability (reversal) is 12.2% (inactive). Also, the inhibition in test [7] was -3.87% (inactive); in test [8] it was 2.38% (inactive).

Turning to `CC1(C)OC(=O)C(=CNC(CCC(N)=O)C(=O)O)C(=O)O1` (stereo not given), the viability is 100% in test [1]; 100% (inactive) in test [3]; 109% (inactive) in test [4]; 86.2% (inactive) in test [5]; 101% in test [6] (setting [9]); 86.2% in test [6] (setting [10]). Further, the Her2 level in test [2] is 110% (inactive). The differential viability (reversal) in test [6] (H69AR cells + 2 uM doxorubicin) is -14.4% (inactive). In addition, the inhibition in test [7] is 6.49% (inactive); in test [8], 5.4% (inactive).

For the compound `COc1ccccc1OCc1ccc(C(=O)NC(C)(C)C)o1`, the viability in test [1] was 83%; in test [3], 83% (inactive); in test [4] it was 94.2% (inactive); in test [5] it was 95.4% (inactive); in test [6] (setting [9]), 80.9%; in test [6] (setting [10]), 95.4%. Moreover, the Her2 level in test [2] is 102% (inactive). Also, the differential viability (reversal) in test [6] (H69AR cells + 2 uM doxorubicin) is 14.6% (inactive). For the same compound, the figures for the inhibition in test [7] and in test [8] were 1.71% (inactive) and -5.82% (inactive), respectively.

Take `Cc1ccccc1-c1nc(CS(=O)(=O)CC(=O)NCc2ccc3c(c2)OCO3)c(C)o1`: the viability in test [1] was 99%; in test [3], 99% (inactive); in test [4] it was 87.3% (inactive); in test [5] it was 87.8% (inactive); in test [6] (setting [9]) it was 85.5%; in test [6] (setting [10]), 87.8%. Also, the Her2 level in test [2] was 89% (inactive). Moreover, the differential viability (reversal) in test [6] (H69AR cells + 2 uM doxorubicin) is 2.28% (inactive). Moreover, the figures for the inhibition in test [7] and in test [8] were -4.53% (inactive) and 3.61% (inactive), respectively.

Source of the values: PubChem BioAssay.
